Measured values as given in ChEMBL document CHEMBL4680104, “Structure-Based Optimization of Small-Molecule Inhibitors for the β-Catenin/B-Cell Lymphoma 9 Protein-Protein Interaction” (J Med Chem, 2018).
The source made the active and inactive calls. The calls are words filed in the database; no cut-off is given here.

Legend:
[1] = target: T1, beta-catenin-B-cell lymphoma 9 protein complex (Homo sapiens, UniProt P35222); experiment: Inhibition of protein interaction between C-terminal 6x-histidine tagged full-length beta-catenin (1 to 781 residues) (unknown origin)/N-terminal biotinylated human BCL9 ( 350 to 375 residues) incubated for 1 hr by Alpha-screen competitive inhibition assay; assay type: protein-complex assay
T1 sequence (P35222 whole entry): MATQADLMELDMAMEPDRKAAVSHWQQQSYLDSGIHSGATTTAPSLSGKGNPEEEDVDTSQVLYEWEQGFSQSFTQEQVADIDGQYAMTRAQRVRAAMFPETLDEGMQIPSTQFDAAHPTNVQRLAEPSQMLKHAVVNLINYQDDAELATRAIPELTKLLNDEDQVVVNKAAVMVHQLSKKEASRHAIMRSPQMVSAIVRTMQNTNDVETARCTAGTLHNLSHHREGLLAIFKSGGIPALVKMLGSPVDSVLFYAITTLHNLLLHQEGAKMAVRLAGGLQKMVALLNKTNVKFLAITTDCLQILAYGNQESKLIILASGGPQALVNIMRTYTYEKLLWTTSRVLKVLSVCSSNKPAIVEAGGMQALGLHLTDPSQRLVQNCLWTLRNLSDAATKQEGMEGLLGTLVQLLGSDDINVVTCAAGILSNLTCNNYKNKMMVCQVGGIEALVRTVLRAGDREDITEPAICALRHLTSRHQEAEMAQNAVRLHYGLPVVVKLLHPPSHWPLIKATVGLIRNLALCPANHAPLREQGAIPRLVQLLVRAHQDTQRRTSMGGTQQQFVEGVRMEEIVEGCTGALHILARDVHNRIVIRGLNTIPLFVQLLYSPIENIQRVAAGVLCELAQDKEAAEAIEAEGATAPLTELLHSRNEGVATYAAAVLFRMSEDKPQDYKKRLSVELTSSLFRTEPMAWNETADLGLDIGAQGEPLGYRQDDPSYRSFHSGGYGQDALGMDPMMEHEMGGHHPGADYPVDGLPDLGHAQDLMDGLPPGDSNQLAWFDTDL
T1 sequence (O00512 whole entry): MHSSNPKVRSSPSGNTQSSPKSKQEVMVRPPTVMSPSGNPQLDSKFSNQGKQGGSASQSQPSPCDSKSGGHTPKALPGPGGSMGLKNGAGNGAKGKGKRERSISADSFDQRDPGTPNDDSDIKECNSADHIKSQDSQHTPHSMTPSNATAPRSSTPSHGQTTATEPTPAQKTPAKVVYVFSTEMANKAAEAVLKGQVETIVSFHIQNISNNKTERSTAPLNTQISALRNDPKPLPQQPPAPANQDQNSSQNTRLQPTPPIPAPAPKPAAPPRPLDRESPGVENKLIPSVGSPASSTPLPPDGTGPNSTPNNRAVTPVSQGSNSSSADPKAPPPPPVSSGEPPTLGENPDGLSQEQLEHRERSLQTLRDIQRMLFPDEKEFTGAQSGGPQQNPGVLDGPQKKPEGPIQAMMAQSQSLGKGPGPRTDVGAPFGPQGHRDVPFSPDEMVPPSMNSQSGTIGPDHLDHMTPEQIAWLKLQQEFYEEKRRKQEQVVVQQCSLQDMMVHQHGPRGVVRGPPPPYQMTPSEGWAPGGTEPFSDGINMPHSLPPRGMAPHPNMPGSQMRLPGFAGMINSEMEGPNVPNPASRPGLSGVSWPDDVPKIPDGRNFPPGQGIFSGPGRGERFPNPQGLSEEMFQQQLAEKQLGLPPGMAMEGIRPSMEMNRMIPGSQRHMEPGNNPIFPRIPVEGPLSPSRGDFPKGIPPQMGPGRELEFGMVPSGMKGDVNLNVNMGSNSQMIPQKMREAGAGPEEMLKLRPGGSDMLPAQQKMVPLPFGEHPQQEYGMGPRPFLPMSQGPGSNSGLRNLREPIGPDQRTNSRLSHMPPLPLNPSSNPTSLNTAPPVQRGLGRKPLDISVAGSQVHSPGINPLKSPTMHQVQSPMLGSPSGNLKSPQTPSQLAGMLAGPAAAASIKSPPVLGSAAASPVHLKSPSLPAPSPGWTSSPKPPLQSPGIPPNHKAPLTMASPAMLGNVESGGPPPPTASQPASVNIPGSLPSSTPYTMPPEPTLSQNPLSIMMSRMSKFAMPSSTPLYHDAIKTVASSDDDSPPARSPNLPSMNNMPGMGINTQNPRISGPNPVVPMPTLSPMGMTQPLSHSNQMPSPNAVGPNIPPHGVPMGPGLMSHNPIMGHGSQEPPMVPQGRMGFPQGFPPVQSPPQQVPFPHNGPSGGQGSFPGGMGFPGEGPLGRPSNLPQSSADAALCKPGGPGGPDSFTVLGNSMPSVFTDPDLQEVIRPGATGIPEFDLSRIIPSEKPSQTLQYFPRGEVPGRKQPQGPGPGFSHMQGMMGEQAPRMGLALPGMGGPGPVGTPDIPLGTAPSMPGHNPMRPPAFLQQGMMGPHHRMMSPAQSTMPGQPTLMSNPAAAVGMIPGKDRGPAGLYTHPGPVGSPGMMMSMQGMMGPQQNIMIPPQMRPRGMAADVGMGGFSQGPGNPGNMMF
Method in brief: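 Full-length β-catenin (residues 1–781) with a C-terminal His6 tag was expressed in E. coli BL21(DE3) after IPTG induction at 20 °C. It was purified by Ni-NTA, anion-exchange and size-exclusion chromatography. For the assay, 40 nM β-catenin was preincubated for 30 min at 4 °C with 5 nM biotinylated BCL9 or 10 nM biotinylated E-cadherin. Inhibitor was then added for 1 h at 4 °C, followed by 10 μg/mL donor and acceptor beads for 1 h at 4 °C. IC50 was obtained by nonlinear fit and converted to Ki by the Nikolovska-Coleska method. Triplicate, mean ± SD.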

SW480 [2] = experiment: Cytotoxicity in human SW480 cells assessed as reduction in cell viability incubated for 72 hrs by MTS assay; assay type: functional, cell-based; settings: SW480, 72 h
Method in brief: (§1)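 Cells seeded at 5 × 10^3 cells/well, kept overnight at 37 °C, then exposed to inhibitors at various concentrations for 72 h. Viability read with a freshly mixed PMS (0.92 mg/mL) : MTS (2 mg/mL) reagent at 1:19, incubated 3 h at 37 °C, A490 measured. […] Triplicate; mean ± SD.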

SW480 [3] = experiment: Cytotoxic activity in human SW480 cells at 800 uM incubated for 4 hrs by LDH release assay; assay type: cell-based; settings: sw480, 4 h
Method in brief: (§2)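 SW480 cells were seeded at 2 × 10^4 cells/well and kept overnight at 37 °C. They were then exposed to a range of inhibitor concentrations for 4 h. LDH in the culture supernatant was measured with a diagnostic kit by absorbance at 490 nm. Percent cytotoxicity was calculated from experimental release against maximum release, with background subtracted. Run in triplicate.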

[4] = target: T1, beta-catenin-B-cell lymphoma 9 protein complex; experiment: Inhibition of protein interaction between beta-catenin (unknown origin)/BCL9 in HEK293 cells transfected with beta-catenin assessed as reduction in Wnt/beta-catenin transactivation incubated for 24 hrs by Wnt-responsive TOP-Flash luciferase reporter assay; assay type: cell-based
Method in brief: (§3)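 HEK293 cells were cotransfected using FuGENE6 with 45 ng TOPFlash or FOPFlash reporter, 135 ng pcDNA3.1-β-catenin and 20 ng pCMV-RL normalization reporter. After 24 h in DMEM with 10% FBS at 37 °C, inhibitors or DMSO were added for 24 h. Reporter activity was read with a dual luciferase system, normalized, and compared with DMSO-treated cells. Triplicate.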

[5] = target: T1, beta-catenin-B-cell lymphoma 9 protein complex; experiment: Inhibition of protein interaction between beta-catenin (unknown origin)/BCL9 in human SW480 cells transfected with beta-catenin assessed as reduction in Wnt/beta-catenin transactivation incubated for 24 hrs by Wnt-responsive TOP-Flash luciferase reporter assay; assay type: cell-based
[6] = target: T2, beta-catenin-B-cell lymphoma 9 protein complex (Homo sapiens) (UniProt P35222+O00512); experiment: Inhibition of protein interaction between beta-catenin (unknown origin)/BCL9 in human HEK293 cells transfected with beta-catenin assessed as reduction in Wnt/beta-catenin transactivation incubated for 24 hrs by Wnt-responsive FOP-Flash luciferase reporter assay
A549 = experiment: Cytotoxicity in human A549 cells assessed as reduction in cell viability incubated for 72 hrs by MTS assay; assay type: functional, cell-based; settings: A549, 72 h; method in brief: as §1
[7] = target: T2, beta-catenin-B-cell lymphoma 9 protein complex (Homo sapiens); experiment: Inhibition of protein interaction between beta-catenin (unknown origin)/BCL9 in HEK293 cells transfected with beta-catenin assessed as reduction in Wnt/beta-catenin transactivation incubated for 24 hrs by Wnt-responsive FOP-Flash luciferase reporter assay; assay type: cell-based; method in brief: as §3
MDA-MB-231 = experiment: Cytotoxicity in human MDA-MB-231 cells assessed as reduction in cell viability incubated for 72 hrs by MTS assay; assay type: functional, cell-based; settings: MDA-MB-231, 72 h
Method in brief: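 Triple-negative breast cancer line seeded at 5 × 10^3 cells/well, held overnight at 37 °C, then exposed to inhibitor over a concentration range for 72 h. Viability read out with a fresh 1:19 mix of PMS (0.92 mg/mL) and MTS (2 mg/mL), incubated 3 h at 37 °C, A490 measured.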

HCT-116 = experiment: Cytotoxicity in human HCT-116 cells assessed as reduction in cell viability incubated for 72 hrs by MTS assay; assay type: functional, cell-based; settings: HCT-116, 72 h; method in brief: as §1
SW480 [8] = experiment: Cytotoxic activity in human SW480 cells at 50 to 100 uM incubated for 4 hrs by LDH release assay; assay type: cell-based; settings: sw480, 4 h, dose 50-100 µM; method in brief: as §2

| Structure (SMILES) | Ki [1] [µM] | IC50 (SW480 [2]) [µM] | Activity (SW480 [3]) | IC50 [4] [µM] | IC50 [5] [µM] | inhibition [6] | IC50 (A549) [µM] | inhibition [7] | IC50 (MDA-MB-231) [µM] | IC50 (HCT-116) [µM] | Activity (SW480 [8]) |
| --- | --- | --- | --- | --- | --- | --- | --- | --- | --- | --- | --- |
| Cl.Cl.NC(=O)c1ccc(-c2cc(NC(=O)c3ccc(O[C@H]4CCNC4)c(-c4ccc(F)c(F)c4)c3)ccc2O[C@H]2CCNC2)cc1 | 4.7 | 160 | Non-Toxic |  |  |  |  |  |  |  |  |
| Fc1ccc(-c2cc(-c3cnc4cc(O[C@H]5CCNC5)c(-c5ccc(F)c(F)c5)cc4c3)ccc2O[C@H]2CCNC2)cc1 | 2.2 | 1.7 |  | 14 | 7.9 | Active | 7.5 | Active | 3.1 | 2.2 |  |
| CS(=O)(=O)Nc1cccc(-c2cc(NC(=O)c3ccc(O[C@H]4CCNC4)c(-c4ccc(F)c(F)c4)c3)ccc2O[C@H]2CCNC2)c1.Cl.Cl | 5.9 | 95 | Non-Toxic |  |  |  |  |  |  |  |  |
| Cl.Cl.O=C(Nc1ccc(O[C@H]2CCNC2)c(-c2ccc(F)cc2)c1)c1ccc(O[C@H]2CCNC2)c(C2CCCCC2)c1 | 14 | 6.6 |  |  |  |  | 3.8 |  |  | 3.8 | Toxic |
| Cl.Cl.O=C(Nc1cnc(O[C@H]2CCNC2)c(-c2ccc(F)cc2)c1)c1cnc(O[C@H]2CCNC2)c(-c2ccc(F)c(F)c2)c1 | 7.3 | 9.9 |  |  |  |  |  |  |  |  | Toxic |
| Cl.Cl.N#Cc1ccc(-c2cc(NC(=O)c3ccc(O[C@H]4CCNC4)c(-c4ccc(F)c(F)c4)c3)ccc2O[C@H]2CCNC2)cc1 | 3.8 | 6.1 |  | > 25 |  |  |  |  |  |  | Toxic |
| Cc1cccc(-c2cc(NC(=O)c3ccc(O[C@H]4CCNC4)c(-c4ccc(F)c(F)c4)c3)ccc2O[C@H]2CCNC2)c1.Cl.Cl | 3.1 | 2.2 |  |  |  |  | 4.5 |  | 1.4 | 1.4 | Toxic |
| Cl.Cl.O=C(Nc1ccc(O[C@H]2CCNC2)c(-c2ccc(F)cc2)c1)c1ccc(O[C@H]2CCNC2)c(C2=CCCCC2)c1 | 7.1 | 3.7 |  |  | 8.7 | Active |  | Active | 3.4 | 6.9 | Toxic |
| Cc1ccccc1-c1cc(NC(=O)c2ccc(O[C@H]3CCNC3)c(-c3ccc(F)c(F)c3)c2)ccc1O[C@H]1CCNC1.Cl.Cl | 5.9 | 1.2 |  |  | 5.2 | Active | 23 | Active | 3.1 | 5.7 | Toxic |
| Cl.Cl.O=C(Nc1ccc(O[C@H]2CCNC2)c(-c2ccccc2C(F)(F)F)c1)c1ccc(O[C@H]2CCNC2)c(-c2ccc(F)c(F)c2)c1 | 3.8 | 2.6 |  |  |  |  |  |  |  |  | Toxic |
| Cl.Cl.O=C(Nc1ccc(O[C@H]2CCNC2)c(-c2ccc(F)cc2)c1)c1ccc(O[C@H]2CCNC2)c(-c2ccc(F)nc2)c1 | 19 | 21 |  |  |  |  |  |  |  |  | Non-Toxic |
| Cl.Cl.O=C(Nc1ccc(O[C@H]2CCNC2)c(-c2ccc(F)nc2)c1)c1ccc(O[C@H]2CCNC2)c(-c2ccc(F)c(F)c2)c1 | 16 | 15 |  |  |  |  |  |  |  |  | Toxic |
| Cl.Cl.O=C(Nc1cnc(O[C@H]2CCNC2)c(-c2ccc(F)cc2)c1)c1ccc(O[C@H]2CCNC2)c(-c2ccc(F)c(F)c2)c1 | 8.2 | 1.7 |  | 10 | 7.7 | Active | 29 | Active | 3.1 |  | Toxic |
| Cc1ccc(-c2cc(NC(=O)c3ccc(O[C@H]4CCNC4)c(-c4ccc(F)c(F)c4)c3)ccc2O[C@H]2CCNC2)cc1.Cl.Cl | 6.5 | 1.6 |  |  |  |  |  |  |  |  | Toxic |
| Cl.Cl.N#Cc1cccc(-c2cc(NC(=O)c3ccc(O[C@H]4CCNC4)c(-c4ccc(F)c(F)c4)c3)ccc2O[C@H]2CCNC2)c1 | 4.2 | 4.3 |  | > 25 |  |  |  |  |  |  | Toxic |
